Here are results for 18 compounds from ChEMBL document CHEMBL1134471, “Antimycobacterial activity of substituted isosteres of pyridine- and pyrazinecarboxylic acids. 2” (2001).

For the assay, the system named is Mycobacterium tuberculosis. As to the kind of experiment: Minimum inhibitory concentration against Mycobacterium tuberculosis H37Rv (ATCC 27294) in BACTEC 6A medium. The format is functional. The gist of the method: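 M. tuberculosis H37Rv ATCC 27294 tested in the BACTEC 460 radiometric system in BACTEC 6A medium. Percent inhibition = 1 − (growth index of test sample / growth index of control) × 100. MIC taken as the lowest concentration inhibiting 99% of the inoculum.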

Values joined by “and” are separate entries in the source; they are usually repeats but may differ in a detail not shown here. Equal entries are not always repeated. A value given as a limit tells only on which side of the number the result lay.

As for `Sc1nc(-c2cnccn2)no1`, the minimum inhibitory concentration (MIC) is 1600 µM and 288 µg/mL.

`CC(C)(C)C(=O)OCn1c(-c2cnccn2)noc1=O`: the MIC was 200 µM and 56 µg/mL.

`Oc1nc(-c2cnccn2)no1`: the MIC is 800 µM and 131 µg/mL.

With `O=c1oc(-c2ccncc2)ns1`, the MIC was 50 µM and 9 µg/mL.

Regarding `CC(C)(C)C(=O)OCn1nnnc1-c1cnccn1`, the minimum inhibitory concentration (MIC) is 50 µM and 13 µg/mL.

In the case of `Oc1nc(-c2cccnc2)no1`, the MIC was > 1600 µM and > 261 µg/mL.

For the compound `CC(C)(C)C(=O)OCn1c(-c2cccnc2)noc1=O`, the MIC is 100 µM and 28 µg/mL.

With `Sc1nc(-c2ccncc2)no1`, the MIC is > 1600 µM and > 286 µg/mL.

On to `O=c1oc(-c2cnccn2)ns1`, for which the MIC is 25 µM and 4.5 µg/mL.

For the compound `O=c1oc(-c2cccnc2)ns1`, the MIC is 25 µM and 4.5 µg/mL.

For the compound `Oc1nc(-c2ccncc2)no1`, the MIC is > 1600 µM and > 261 µg/mL.

Turning to `CC(C)(C)C(=O)OCn1c(-c2ccncc2)noc1=O`, the MIC was 50 µM and 14 µg/mL.

On to `Sc1nc(-c2cccnc2)no1`, for which the minimum inhibitory concentration (MIC) was > 1600 µM and > 286 µg/mL.

For `CC(C)(C)C(=O)OCSc1nc(-c2ccncc2)no1`, the minimum inhibitory concentration (MIC) was 200 µM and 59 µg/mL.

As to `CC(C)(C)C(=O)OCSc1nc(-c2cnccn2)no1`, the MIC is 400 µM and 118 µg/mL.

As to `CC(C)(C)C(=O)OCSc1nc(-c2cccnc2)no1`, the MIC is 200 µM and 59 µg/mL.

Consider `NNC(=O)c1ccncc1` [ISONIAZID], for which the MIC was 0.15 µM and 0.018 µg/mL.

`NC(=O)c1cnccn1` [PYRAZINAMIDE]: the MIC was 400 µM and 49 µg/mL.
